Drawing on ChEMBL document CHEMBL3045579, “Herbicidal activity of cineole derivatives” (2010), this text covers Activity for one compound.

What all share (format): functional
For assay [1], the system named is Lolium rigidum. Nature of the assay: Pre-emergence herbicidal activity against Lolium rigidum seeds assessed as seed germination at 0.1 mol/l at 25 degC after 72 hr by filter paper bioassay relative to control. The essentials:
(§1)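 Seeds on sterile filter paper wetted with 1 mL aqueous solution containing 3.4 × 10^-4 g mL^-1 Tween 80. Eucalyptus oil tested at 0.0154 g mL^-1, giving about 0.1 mol L^-1 1,8-cineole. Dishes sealed and kept flat. 10 seeds/dish, 5 dishes. Incubated 72 h at 25 °C under 135–195 μE m^-2 s^-1 light. Germination, root length or shoot length compared with control.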

The subject of assay [2] is Lolium rigidum. Put plainly: Pre-emergence herbicidal activity against Lolium rigidum seeds assessed as concentration required to suppress seed germination at 25 degC after 72 hr by filter paper bioassay. The method, boiled down: (§2)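 Two seed-plate formats. Filter paper: sterile paper wetted with 1 mL aqueous solution containing 3.4 × 10^-4 g mL^-1 Tween 80, dish sealed and flat. 10 seeds/dish, 5 dishes per concentration. Incubated 72 h at 25 °C under light. Threshold taken by one-way ANOVA at P = 0.05.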

For assay [3], the system named is Radish. Put plainly: Pre-emergence herbicidal activity against Raphanus sativus var.Long scarlet (radish) seeds assessed as root length at 0.1 mol/l at 25 degC after 72 hr by filter paper bioassay relative to control. The essentials: as §1
The test system of assay [4] is Radish. Put plainly: Pre-emergence herbicidal activity against Raphanus sativus var.Long scarlet (radish) seeds assessed as concentration required to suppress seed germination at 25 degC after 72 hr by filter paper bioassay. The method, boiled down: as §2
The test system of assay [5] is Lolium rigidum. Nature of the assay: Pre-emergence herbicidal activity against Lolium rigidum seeds assessed as concentration required to suppress root growth at 25 degC after 72 hr by filter paper bioassay. The method, boiled down:
as §2

The test system of assay [6] is Radish. Put plainly: Pre-emergence herbicidal activity against Raphanus sativus var.Long scarlet (radish) seeds assessed as concentration required to suppress shoot growth at 25 degC after 72 hr by filter paper bioassay. The essentials: as §2
Assay [7] concerns Radish. Put plainly: Pre-emergence herbicidal activity against Raphanus sativus var.Long scarlet (radish) seeds assessed as seed germination at 0.1 mol/l at 25 degC after 72 hr by filter paper bioassay relative to control. The essentials:
as §1

For assay [8], the system named is Radish. Nature of the assay: Pre-emergence herbicidal activity against Raphanus sativus var.Long scarlet (radish) seeds assessed as shoot length at 0.1 mol/l at 25 degC after 72 hr by filter paper bioassay relative to control. The method, boiled down:
as §1

Assay [9] has as its system Lolium rigidum. Nature of the assay: Pre-emergence herbicidal activity against Lolium rigidum seeds assessed as root length at 0.1 mol/l at 25 degC after 72 hr by filter paper bioassay relative to control. The method, boiled down: as §1
Assay [10] relates to Radish. Put plainly: Pre-emergence herbicidal activity against Raphanus sativus var.Long scarlet (radish) seeds assessed as concentration required to suppress root growth at 25 degC after 72 hr by filter paper bioassay. The method, boiled down:
as §2

Assay [11] relates to Lolium rigidum. Put plainly: Pre-emergence herbicidal activity against Lolium rigidum seeds assessed as shoot length at 0.1 mol/l at 25 degC after 72 hr by filter paper bioassay relative to control. The essentials: as §1
The subject of assay [12] is Lolium rigidum. Put plainly: Pre-emergence herbicidal activity against Lolium rigidum seeds assessed as concentration required to suppress shoot growth at 25 degC after 72 hr by filter paper bioassay. The method, boiled down: as §2

`CC12CCC(CC1)C(C)(C)O2` [EUCALYPTOL]: the Activity in the assay with Lolium rigidum [1] stood at 30.2%; in the assay with Lolium rigidum [2], 0.1 mol/L; with Radish [3], 37.1%; in the assay with Radish [4], 0.1 mol/L; in the assay with Lolium rigidum [5], 0.1 mol/L; in the assay on Radish [6], 1 mol/L. Further, the Activity with Radish [7] was 34.1%; with Radish [8] it was 64.7%; in the assay on Lolium rigidum [9], 22.4%; with Radish [10], 1 mol/L; in the assay with Lolium rigidum [11] it was 28.4%; in the assay on Lolium rigidum [12] it was 0.1 mol/L.
